Assay [1] deals with Delta-type opioid receptor (Rattus norvegicus, UniProt P33533). Briefly: Inhibition of [3H]-DADLE binding to rat brain delta receptor. Put shortly:
(§1)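 Crude rat brain synaptosomal fraction (600 μg protein/mL) in 50 mM Tris-HCl pH 7.4 with BSA, bacitracin, bestatin and soybean trypsin inhibitor. Radioligand [3H]DAGO (μ) or [3H]DADLE (δ) at 2 nM. The δ assay also held 2.6 μM [Nα-MePhe3,D-Pro4]morphiceptin to block μ sites. Nonspecific binding with 1 μM unlabeled ligand. Incubated 60 min at 25 °C, filtered on PEI-soaked GF/B, counted by scintillation. Ki from IC50 by Cheng-Prusoff; mean of three.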

The species entered for the next assay is Cavia porcellus. Briefly: In vitro inhibitory concentration against electrically induced contraction of guinea pig ileum (GPI). The assay is classed as functional. Put shortly:
(§2)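 Electrically stimulated isolated tissue: longitudinal muscle strips of Hartley guinea pig ileum (250-300 g) for GPI, vas deferens of male ddY mouse (25-35 g) for MVD. IC50 read from log dose-response curves of contraction inhibition.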

The target of assay [2] is Opioid receptors; mu & delta (Rattus norvegicus) (UniProt P33533+P33535). As to the kind of experiment: Relative binding affinity for mu and delta opioid receptors. The assay is classed as protein assay.
Opioid receptors; mu & delta (Rattus norvegicus), sequence (P33533 whole entry, looked up): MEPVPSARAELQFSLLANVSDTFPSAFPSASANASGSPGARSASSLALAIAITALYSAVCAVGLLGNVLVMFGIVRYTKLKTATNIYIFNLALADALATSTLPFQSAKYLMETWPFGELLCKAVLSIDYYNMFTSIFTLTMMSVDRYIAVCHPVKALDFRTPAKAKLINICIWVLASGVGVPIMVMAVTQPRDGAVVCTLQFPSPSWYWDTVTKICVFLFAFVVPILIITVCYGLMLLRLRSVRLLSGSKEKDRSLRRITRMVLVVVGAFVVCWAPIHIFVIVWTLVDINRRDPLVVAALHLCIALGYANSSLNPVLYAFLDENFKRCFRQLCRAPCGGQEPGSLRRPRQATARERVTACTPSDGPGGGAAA
Opioid receptors; mu & delta (Rattus norvegicus), sequence (P33535 whole entry, looked up): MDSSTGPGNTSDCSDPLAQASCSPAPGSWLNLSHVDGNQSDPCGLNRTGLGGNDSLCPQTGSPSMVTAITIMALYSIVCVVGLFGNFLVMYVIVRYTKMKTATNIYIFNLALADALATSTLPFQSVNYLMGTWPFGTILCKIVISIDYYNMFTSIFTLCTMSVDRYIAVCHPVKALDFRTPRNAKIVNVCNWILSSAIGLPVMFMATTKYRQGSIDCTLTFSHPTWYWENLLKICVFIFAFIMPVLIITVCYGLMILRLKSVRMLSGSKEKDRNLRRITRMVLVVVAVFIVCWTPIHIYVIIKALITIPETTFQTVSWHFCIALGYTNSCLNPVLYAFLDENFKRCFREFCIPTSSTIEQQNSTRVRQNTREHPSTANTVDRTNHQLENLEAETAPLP
For the next assay, the species on record is Mus musculus. As to the kind of experiment: In vitro inhibitory concentration against electrically induced contraction of mouse vas deferens (MVD). The assay is classed as functional. In outline:
as §2

Assay [3] in a line: IC50 ratio measured as the IC50 values of GPI to that of MVD. The assay is classed as functional.
Assay [4] addresses Mu-type opioid receptor (Cavia porcellus) (UniProt P97266). Briefly: Ratio of antagonistic activity against mu receptors in guinea pig ileum in presence and absence of mu agonist dermorphin. The assay is classed as functional, tissue-based. Put shortly:
(§3)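 Agonist log dose-response curves were run with and without a fixed antagonist level. Ke was derived from the ratio of the IC50 values.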

Assay [5] shares this target. As to the kind of experiment: Ratio of antagonistic activity against mu receptors in guinea pig ileum in presence and absence of mu agonist DAGO. The assay is classed as functional, tissue-based. Put shortly:
as §3

A further assay concerns the target Mu-type opioid receptor (Rattus norvegicus, UniProt P33535). As to the kind of experiment: Inhibition of [3H]DAGO binding to rat brain Opioid receptor mu 1. In outline:
as §1

For assay [6], the target named is Delta-type opioid receptor (Mus musculus) (UniProt P32300). Briefly: Ratio of antagonistic activity against delta receptors in mouse vas deferens in presence and absence of delta agonist leu-enkephalin. The assay is classed as functional. Put shortly: as §3
Delta-type opioid receptor (Mus musculus), sequence (P32300 whole entry): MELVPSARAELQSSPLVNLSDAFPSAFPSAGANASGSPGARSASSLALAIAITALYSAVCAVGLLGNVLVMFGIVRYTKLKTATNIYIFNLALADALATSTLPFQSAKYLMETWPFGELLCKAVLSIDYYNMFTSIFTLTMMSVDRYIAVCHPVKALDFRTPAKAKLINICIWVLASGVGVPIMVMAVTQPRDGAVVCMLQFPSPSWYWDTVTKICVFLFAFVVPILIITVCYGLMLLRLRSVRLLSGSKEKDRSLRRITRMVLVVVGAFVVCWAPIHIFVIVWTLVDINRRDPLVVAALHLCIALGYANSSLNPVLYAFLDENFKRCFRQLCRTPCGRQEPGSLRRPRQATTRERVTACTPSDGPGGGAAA
The target is the same in assay [7]. Briefly: Ratio of antagonistic activity against delta receptors in mouse vas deferens in presence and absence of delta agonist DPDPE. The assay is classed as functional. Put shortly:
as §3

For assay [8] the target is unchanged. Briefly: Ratio of antagonistic activity against delta receptors in mouse vas deferens in presence and absence of delta agonist DADLE. The assay is classed as functional. In outline: as §3
For assay [9] the target is unchanged. Briefly: Ratio of antagonistic activity against delta receptors in mouse vas deferens in presence and absence of delta agonist DL-II. The assay is classed as functional. In outline: as §3
For assay [10] the target is unchanged. Briefly: Ratio of antagonistic activity against delta receptors in mouse vas deferens in presence and absence of delta agonist deltorphin. The assay is classed as functional. In outline:
as §3

Structures are written as SMILES. Starred links: 1 amine or outer side, 2 acyl side, 3 side chain; linkers in the order of their positions; H or OH if unused. Non-standard residues stand in square brackets, D forms with d. Residues, ends and D or L forms follow the SMILES beside them. X1 = CSCC[C@H](CN([C@@H](Cc1ccccc1)C(=O)[*:2])[*:1])N[*:3]; Tle = CC(C)(C)[C@H](N)C(=O)O; NBuGly = CCCCNCC(=O)O

Mu-type opioid receptor (Cavia porcellus), sequence (P97266 whole entry): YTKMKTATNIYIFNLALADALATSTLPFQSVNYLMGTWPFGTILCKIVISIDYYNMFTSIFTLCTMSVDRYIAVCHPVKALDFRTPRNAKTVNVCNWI
Delta-type opioid receptor, sequence (P33533 whole entry): as the sequence (P33533 whole entry, looked up) above
Mu-type opioid receptor, sequence (P33535 whole entry): as the sequence (P33535 whole entry, looked up) above

With `CSCC[C@@H](NC(=O)[C@@H](N)Cc1ccc(O)cc1)C(=O)N[C@@H](Cc1ccccc1)C(=O)N[C@@H](Cc1c[nH]cn1)C(=O)N[C@@H](CC(C)C)C(=O)N(CC(=O)N[C@@H](CC(=O)O)C(N)=O)CC(C)C`, the Ki in assay [1] worked out at 0.85 nM; on Mu-type opioid receptor it was 58 nM. The IC50 in the assay filed under Cavia porcellus (Cavia porcellus, Ileum) came out at 3870 nM; in the assay filed under Mus musculus (Mus musculus), 2.36 nM. In addition, the Ki ratio in [2] was determined as 68. For the same compound, the Ratio in assay [3] was determined as 1640. Besides, the Ke worked out at 165 nM in assay [4] and 138 nM in assay [5].

For `Oc1ccc2c3c1O[C@H]1c4[nH]c5ccccc5c4C[C@@]4(O)[C@@H](C2)N(CC2CC2)CC[C@]314`, the Ke worked out at 0.94 nM in assay [6]; 0.65 nM in assay [7]; 0.67 nM in [8]; 0.67 nM in assay [9]; 151 nM in assay [4]; 0.65 nM in assay [10]. Moreover, the Ke in [5] was 52.2 nM.

As to `CCCCN(CC(=O)N[C@@H](CC(=O)O)C(N)=O)C(=O)[C@H](CC(C)C)NC(=O)[C@H](Cc1c[nH]cn1)NC(=O)[C@H](Cc1ccccc1)NC[C@@H](CCSC)NC(=O)[C@@H](N)Cc1ccc(O)cc1` (H-[X1](Tyr)HL[NBuGly]D-NH2), the half-maximal inhibitory concentration (IC50) in the assay filed under Cavia porcellus (Cavia porcellus, Ileum) was 422 nM; in the assay listed under Mus musculus (Mus musculus), 26 nM. In assay [2], the Ki ratio was 76. Also, in assay [3], the Ratio came out at 16.

`CSCC[C@@H](NC(=O)[C@@H](N)Cc1ccc(O)cc1)C(=O)N[C@@H](Cc1ccccc1)C(=O)N[C@@H](Cc1c[nH]cn1)C(=O)N[C@@H](CC(C)C)C(=O)N[C@H](C(=O)N[C@@H](CC(=O)O)C(N)=O)C(C)(C)C`: the inhibition constant Ki in assay [1] came out at 0.46 nM; on Mu-type opioid receptor, 271 nM. Also, the concentration for half-maximal inhibition (IC50) in the assay filed under Cavia porcellus (Cavia porcellus, Ileum) stood at 325 nM; in the assay filed under Mus musculus (Mus musculus), 1.28 nM. Moreover, the Ki ratio in assay [2] worked out at 589. Moreover, the Ratio in [3] came out at 254.

Turning to `CCCCN(CC(=O)N[C@@H](CC(=O)O)C(N)=O)C(=O)[C@H](CC(C)C)NC(=O)[C@H](Cc1c[nH]cn1)NC(=O)[C@H](Cc1ccccc1)NC(=O)[C@@H](CCSC)NC(=O)[C@@H](N)Cc1ccc(O)cc1`, the results for the Ki (in assay [1]; at Mu-type opioid receptor) were 0.04 nM and 820 nM, respectively. For the same compound, the IC50 was 578 nM in the assay filed under Cavia porcellus (Cavia porcellus, Ileum) and 0.56 nM in the assay listed under Mus musculus (Mus musculus). Besides, the Ki ratio in [2] was found to be 18200. For the same compound, the Ratio in assay [3] turned out to be 1030.

`CCCCN(CC(=O)N[C@@H](CC(=O)O)C(N)=O)C(=O)[C@@H](NC(=O)[C@H](Cc1cnc[nH]1)NC(=O)[C@H](Cc1ccccc1)NC[C@@H](CCSC)NC(=O)[C@@H](N)Cc1ccc(O)cc1)C(C)(C)C` (H-[X1](Tyr)H[Tle][NBuGly]D-NH2): the figures for the Ki (in assay [1]; at Mu-type opioid receptor) were 2.56 nM and 157 nM, respectively.

For `CC[C@H](C)N(CC(=O)N[C@@H](CC(=O)O)C(N)=O)C(=O)[C@H](CC(C)C)NC(=O)[C@H](Cc1c[nH]cn1)NC(=O)[C@H](Cc1ccccc1)NC(=O)[C@@H](CCSC)NC(=O)[C@@H](N)Cc1ccc(O)cc1` (stereo in doubt; 6b) [listing 1 of 2 here], the Ki ratio in [2] is 9690. Further, the Ratio in assay [3] came out at 844.

Turning to `CCCCN(CC(=O)N[C@@H](CC(=O)O)C(N)=O)C(=O)[C@@H](NC(=O)[C@H](Cc1c[nH]cn1)NC(=O)[C@H](Cc1ccccc1)NC(=O)[C@@H](CCSC)NC(=O)[C@@H](N)Cc1ccc(O)cc1)C(C)(C)C`, the Ki in [1] came to 12.4 nM; at Mu-type opioid receptor, 152 nM. Moreover, the IC50 in the assay filed under Cavia porcellus (Cavia porcellus, Ileum) came to 1680 nM; in the assay listed under Mus musculus (Mus musculus) it was 1910 nM. The Ki ratio in assay [2] is 12. Besides, in [3], the Ratio came out at 0.9. For the same compound, the values for the Ke in assay [4] and in assay [5] were 554 nM and 520 nM, respectively.

As to `CC[C@H](C)N(CC(=O)N[C@@H](CC(=O)O)C(N)=O)C(=O)[C@H](CC(C)C)NC(=O)[C@H](Cc1c[nH]cn1)NC(=O)[C@H](Cc1ccccc1)NC(=O)[C@@H](CCSC)NC(=O)[C@@H](N)Cc1ccc(O)cc1` (stereo in doubt; 6b) [listing 2 of 2 here], the Ki in assay [1] came out at 0.09 nM; on Mu-type opioid receptor it was 798 nM. The IC50 in the assay filed under Cavia porcellus (Cavia porcellus, Ileum) came to 642 nM; in the assay filed under Mus musculus (Mus musculus), 0.76 nM.

For `CSCC[C@H](NC(=O)[C@H](CC(C)C)NC(=O)[C@H](Cc1cnc[nH]1)NC(=O)[C@H](Cc1ccccc1)NC(=O)[C@@H](CCSC)NC(=O)[C@@H](N)Cc1ccc(O)cc1)C(=O)N[C@@H](CC(=O)O)C(N)=O` (H-Y[dM]FHLMD-NH2), the inhibition constant (Ki) is 0.19 nM in assay [1] and 219 nM at Mu-type opioid receptor. Moreover, the IC50 stood at 632 nM in the assay filed under Cavia porcellus (Cavia porcellus, Ileum) and 0.93 nM in the assay filed under Mus musculus (Mus musculus).

With `CC[C@H](C)N(CC(=O)N[C@@H](CC(=O)O)C(N)=O)C(=O)[C@H](CC(C)C)NC(=O)[C@H](Cc1c[nH]cn1)NC(=O)[C@H](Cc1ccccc1)NC(=O)[C@@H](CCSC)NC(=O)[C@@H](N)Cc1ccc(O)cc1` (stereo in doubt; 6a) [listing 1 of 2 here], the Ki ratio in [2] turned out to be 8730. Further, the Ratio in assay [3] stood at 777.

`CC[C@H](C)N(CC(=O)N[C@@H](CC(=O)O)C(N)=O)C(=O)[C@H](CC(C)C)NC(=O)[C@H](Cc1c[nH]cn1)NC(=O)[C@H](Cc1ccccc1)NC(=O)[C@@H](CCSC)NC(=O)[C@@H](N)Cc1ccc(O)cc1` (stereo in doubt; 6a) [listing 2 of 2 here]: the inhibition constant Ki in assay [1] was determined as 0.1 nM; on Mu-type opioid receptor, 856 nM. The 50% inhibitory concentration (IC50) in the assay filed under Cavia porcellus worked out at 684 nM; in the assay listed under Mus musculus it was 0.88 nM.

For `CSCC[C@H](NC(=O)[C@H](C)NC(=O)[C@H](Cc1c[nH]cn1)NC(=O)[C@H](Cc1ccccc1)NC(=O)[C@@H](CCSC)NC(=O)[C@@H](N)Cc1ccc(O)cc1)C(=O)N[C@@H](CC(=O)O)C(N)=O`, the Ke in [6] is 721 nM; in assay [8] it was 598 nM; in assay [10] it was 632 nM. For the same compound, the Ki in [1] was 1.71 nM; at Mu-type opioid receptor, 133 nM. Besides, the IC50 in the assay listed under Cavia porcellus (Cavia porcellus, Ileum) is 216 nM; in the assay filed under Mus musculus (Mus musculus), 406 nM. For the same compound, the Ki ratio in [2] amounted to 78. For the same compound, the Ratio in assay [3] amounted to 0.5.

Turning to `CCCCN(CC(=O)N[C@@H](CC(=O)O)C(N)=O)C(=O)[C@H](CC(C)C)NC(=O)[C@H](Cc1cnc[nH]1)NC(=O)[C@H](Cc1ccccc1)NC[C@@H](CCSC)NC(=O)[C@@H](N)Cc1ccc(O)cc1` (H-[X1](Tyr)HL[NBuGly]D-NH2), the Ki in [1] was determined as 1.89 nM; on Mu-type opioid receptor it was 143 nM.

In the case of `CCCCN(CC(=O)N[C@@H](CC(=O)O)C(N)=O)C(=O)[C@@H](NC(=O)[C@H](Cc1c[nH]cn1)NC(=O)[C@H](Cc1ccccc1)NC[C@@H](CCSC)NC(=O)[C@@H](N)Cc1ccc(O)cc1)C(C)(C)C` (H-[X1](Tyr)H[Tle][NBuGly]D-NH2), the IC50 in the assay filed under Cavia porcellus (Cavia porcellus, Ileum) was 995 nM; in the assay filed under Mus musculus (Mus musculus), 42 nM. For the same compound, in assay [2], the Ki ratio was found to be 61. For the same compound, the Ratio in [3] is 23.

As to `CSCC[C@H](NC(=O)[C@@H](NC(=O)[C@H](Cc1c[nH]cn1)NC(=O)[C@H](Cc1ccccc1)NC(=O)[C@@H](CCSC)NC(=O)[C@@H](N)Cc1ccc(O)cc1)C(C)(C)C)C(=O)N[C@@H](CC(=O)O)C(N)=O`, the Ke was 18.4 nM in assay [6]; 311 nM in assay [7]; 15.8 nM in assay [8]; 17.2 nM in [9]; 16.1 nM in assay [10]. Also, the results for the inhibition constant (Ki) (in assay [1]; on Mu-type opioid receptor) were 9.45 nM and 382 nM, respectively. Besides, the IC50 in the assay listed under Cavia porcellus (Cavia porcellus, Ileum) was 1200 nM; in the assay listed under Mus musculus (Mus musculus) it was 2430 nM. Further, the Ki ratio in assay [2] worked out at 40. The Ratio in [3] was 0.5.

One may read the Ki as the dissociation constant of the complex between target and ligand, obtained from inhibition or displacement. A higher Ki goes with weaker binding. For orientation: IC50 means the concentration that inhibits the measured activity by half. The low end stands for greater potency, the high end for weaker potency.

Values taken from ChEMBL document CHEMBL1128603, “Novel deltorphin heptapeptide analogs with potent delta agonist, delta antagonist, or mixed mu antagonist/delta agonist properties” (J Med Chem, 1995).
